Experimental data published in PMC8380758 (ACS chemical biology, 2021).
Positions count from the first letter of the chain named. No end group written: not given here.

T1: PHD1 domain of histone demethylase KDM5A (S287–E344) (UniProt P29375 287-344, 15N- or 13C-,15N-labeled)
T1 sequence (looked up): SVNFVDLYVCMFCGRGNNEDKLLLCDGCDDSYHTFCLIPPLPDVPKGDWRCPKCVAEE

T2: GST–PHD1 WT (KDM5A S287–K347) (UniProt P29375 287-347)
T2 sequence (looked up): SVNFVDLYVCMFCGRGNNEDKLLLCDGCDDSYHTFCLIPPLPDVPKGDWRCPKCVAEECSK

T3: GST–PHD1 D292N (KDM5A S287–K347) (UniProt P29375 287-347, D292N)
T3 sequence (looked up): T2 sequence (looked up) with D6N

T4: GST–PHD1 V330A (KDM5A S287–K347) (UniProt P29375 287-347, V330A)
T4 sequence (looked up): T2 sequence (looked up) with V44A

T5: GST–PHD1 Y294A (KDM5A S287–K347) (UniProt P29375 287-347, Y294A)
T5 sequence (looked up): T2 sequence (looked up) with Y8A


Key:
GST–PHD1 (KDM5A) Y294F = assay: Fluorescence polarization binding, Y294F mutant; settings: FP, H3K4 10mer peptides
PHD1KDM5B = settings: ref [13],[14]; cited from earlier work
[1] = test system: PHD1 (S287–E344) of KDM5A; assay: 2D 1H,15N HSQC NMR peptide titration; assay type: binding; settings: 200 μM 15N-labeled PHD1, 298 K, pH 7.5
Method in brief: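 15N-labelled KDM5A PHD1 (S287–E344) from GST fusion, GST removed by TEV, then Ni-resin pass and gel filtration. […] Buffer was 50 mM HEPES, NaCl, 0.5 mM TCEP, 0.1 mM ZnCl2, pH 7.5, 5% D2O, 298 K. CSP = √[(ΔH² + (0.2ΔN)²)/2].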

[2] = molecular target: T1, PHD1 domain of histone demethylase …; assay: NMR titration
[3] = molecular target: T2, GST–PHD1 WT (KDM5A S287–K347); assay: fluorescence polarisation
[4] = molecular target: T3, GST–PHD1 D292N (KDM5A S287–K347); assay: fluorescence polarisation
[5] = molecular target: T4, GST–PHD1 V330A (KDM5A S287–K347); assay: fluorescence polarisation
[6] = molecular target: T5, GST–PHD1 Y294A (KDM5A S287–K347); assay: fluorescence polarisation

Molecule	impact of mutation on binding (GST–PHD1 (KDM5A) Y294F)	binding result [2]	binding result [3]	binding result [4]	binding result [5]	binding result [6]	Kd (PHD1KDM5B)	interaction strength indicated by slow–intermediate exchange [1]
H3K4me3: H3K4me3 10mer peptide	minimal impact on binding	–	–	–	–	–	> 80 µM	–
H3K4me1: H3K4me1 10mer peptide	–	–	–	–	–	–	–	strong interactions, comparable to those with unmodified H3
H3 10mer: H3 10mer (A1–S10)	–	–	–	–	–	–	–	low–micromolar affinity
ARTK(Me3)QTARKS (peptide, UniProt P68431 2-11, looked up) [histone H3K4me3 10mer peptide]	–	binds	binds	binds	binds	binds	–	–
ARTK(Me2)QTARKS (peptide, UniProt P68431 2-11, looked up) [histone H3K4me2 10mer peptide]	–	binds	binds	binds	binds	binds	–	–
ARTK(Me)QTARKS (peptide, UniProt P68431 2-11, looked up) [histone H3K4me1 10mer peptide]	–	binds	binds	binds	binds	binds	–	–

Second part, led by results:

impact of mutation on binding (GST–PHD1 (KDM5A) Y294F)	binding result [2]	binding result [3]	binding result [4]	binding result [5]	binding result [6]	Molecule	Kd (PHD1KDM5B)	interaction strength indicated by slow–intermediate exchange [1]
minimal impact on binding	–	–	–	–	–	H3K4me2: H3K4me2 10mer peptide	> 80 µM	–
–	binds	binds	binds	–	–	ARTKQTARKS (peptide, UniProt P68431 2-11, looked up) [histone H3 10mer peptide (A1–S10), unmodified]	–	–
